Data as given in ChEMBL document CHEMBL3580617, “Discovery of Benzimidazole CYP11B2 Inhibitors with in Vivo Activity in Rhesus Monkeys” (ACS Med Chem Lett, 2015).

How the values were obtained:
[1] = molecular target: T1, Steroid 17-alpha-hydroxylase/17,20 lyase (Homo sapiens, UniProt P05093); experiment: Inhibition of human CYP17 expressed in COS7 cells incubated for 1 hr before 17-hydroxypregnenolone substrate addition by EIA method; assay type: cell-based, COS-7
T1 sequence (P05093 whole entry): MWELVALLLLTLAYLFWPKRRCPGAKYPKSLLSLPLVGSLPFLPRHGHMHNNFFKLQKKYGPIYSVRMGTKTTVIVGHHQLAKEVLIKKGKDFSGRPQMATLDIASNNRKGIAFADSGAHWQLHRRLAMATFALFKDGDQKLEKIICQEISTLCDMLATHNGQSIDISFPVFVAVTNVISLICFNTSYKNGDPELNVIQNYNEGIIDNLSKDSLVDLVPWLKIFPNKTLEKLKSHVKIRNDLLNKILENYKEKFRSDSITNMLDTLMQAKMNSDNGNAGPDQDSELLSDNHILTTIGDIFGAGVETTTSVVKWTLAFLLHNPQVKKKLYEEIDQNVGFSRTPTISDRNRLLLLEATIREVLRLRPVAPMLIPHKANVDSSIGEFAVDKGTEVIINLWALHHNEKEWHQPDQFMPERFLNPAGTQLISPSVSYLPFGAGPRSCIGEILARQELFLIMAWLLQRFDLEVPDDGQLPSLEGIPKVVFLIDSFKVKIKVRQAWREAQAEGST

Aromatase = molecular target: T2, Aromatase (Homo sapiens, UniProt P11511); experiment: Inhibition of CYP19 (unknown origin) using MFC substrate incubated for 30 mins
T2 sequence (P11511 whole entry): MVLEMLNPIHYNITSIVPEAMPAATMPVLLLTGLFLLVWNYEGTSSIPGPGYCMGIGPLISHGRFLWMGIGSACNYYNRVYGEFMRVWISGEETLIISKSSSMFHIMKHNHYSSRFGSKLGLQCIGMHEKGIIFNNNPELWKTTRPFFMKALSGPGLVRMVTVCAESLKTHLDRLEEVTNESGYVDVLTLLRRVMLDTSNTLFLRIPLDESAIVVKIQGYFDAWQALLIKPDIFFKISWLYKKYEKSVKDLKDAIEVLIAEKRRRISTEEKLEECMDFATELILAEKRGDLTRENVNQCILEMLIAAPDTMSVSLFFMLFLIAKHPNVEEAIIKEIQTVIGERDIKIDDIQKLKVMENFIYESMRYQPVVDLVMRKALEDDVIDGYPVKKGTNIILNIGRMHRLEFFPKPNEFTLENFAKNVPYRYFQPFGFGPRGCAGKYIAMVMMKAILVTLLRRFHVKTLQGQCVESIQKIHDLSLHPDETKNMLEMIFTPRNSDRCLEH

[2] = Fraction unbound in rat plasma at […] incubated for 4 hrs by equilibrium dialysis and LC/MS method; assay type: ADME, cell-free
[3] = Intrinsic clearance in rat liver microsomes at […] incubated for 10 mins before NADPH addition by LC/MS method; assay type: ADME; settings: read-out: CLH
[4] = Oral bioavailability in Sprague-Dawley rat at 2 mg/kg by LC-MS/MS method; assay type: ADME, organism-based; settings: in vivo
Method in brief: (§1)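 In the rat pharmacokinetic study, AUC was normalized for dose (μM·h·kg/mg), plasma clearance was expressed in mL/min/kg, and oral bioavailability was calculated.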

Rattus norvegicus = experiment: Dose normalized AUC in Sprague-Dawley rat at 2 mg/kg, po or 1 mg/kg, iv by LC-MS/MS method; assay type: ADME, organism-based; settings: in vivo; method in brief: as §1
[5] = Plasma clearance in Sprague-Dawley rat at 2 mg/kg, po or 1 mg/kg, iv by LC-MS/MS method; assay type: ADME, organism-based; method in brief: as §1
Steroid 21-hydroxylase = molecular target: T3, Steroid 21-hydroxylase (Homo sapiens, UniProt P08686); experiment: Inhibition of human CYP21 expressed in COS7 cells incubated for 1 hr before […] substrate addition by HTRF-based assay; assay type: cell-based, COS-7
T3 sequence (P08686 whole entry): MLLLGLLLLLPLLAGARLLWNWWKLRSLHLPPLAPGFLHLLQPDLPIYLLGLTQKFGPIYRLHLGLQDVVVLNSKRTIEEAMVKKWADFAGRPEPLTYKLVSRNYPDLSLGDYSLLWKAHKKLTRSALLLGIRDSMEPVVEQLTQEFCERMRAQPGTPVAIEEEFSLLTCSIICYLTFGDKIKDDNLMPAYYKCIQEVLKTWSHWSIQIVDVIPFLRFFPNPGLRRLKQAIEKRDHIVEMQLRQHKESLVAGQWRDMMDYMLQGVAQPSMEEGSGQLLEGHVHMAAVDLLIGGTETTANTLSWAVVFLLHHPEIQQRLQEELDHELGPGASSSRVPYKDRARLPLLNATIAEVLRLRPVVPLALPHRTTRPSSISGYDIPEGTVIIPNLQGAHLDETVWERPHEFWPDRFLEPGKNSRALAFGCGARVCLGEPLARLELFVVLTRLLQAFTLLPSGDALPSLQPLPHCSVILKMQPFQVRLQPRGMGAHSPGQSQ

Cytochrome P450 3A4 = Cytochrome P450 3A4 (Homo sapiens, UniProt P08684); experiment: Inhibition of CYP3A4 (unknown origin); assay type: ADME
Cytochrome P450 2C9 = Cytochrome P450 2C9 (Homo sapiens, UniProt P11712); experiment: Inhibition of CYP2C9 (unknown origin); assay type: ADME
Cytochrome P450 2D6 = Cytochrome P450 2D6 (Homo sapiens, UniProt P10635); experiment: Inhibition of CYP2D6 (unknown origin); assay type: ADME
[6] = Fraction unbound in rhesus monkey plasma at […] incubated for 4 hrs by equilibrium dialysis and LC/MS method; assay type: ADME, cell-free, Macaca mulatta
[7] = Oral bioavailability in rhesus monkey at 1 mg/kg by LC-MS/MS method; assay type: ADME, organism-based, Macaca mulatta; settings: in vivo
Rhesus monkey = experiment: Dose normalized AUC in rhesus monkey at 1 mg/kg, po or 0.5 mg/kg, iv by LC-MS/MS method; assay type: ADME, organism-based, Macaca mulatta; settings: in vivo
[8] = Plasma clearance in rhesus monkey at 1 mg/kg, po or 0.5 mg/kg, iv by LC-MS/MS method; assay type: ADME, organism-based, Macaca mulatta
[9] = molecular target: T4, Cytochrome P450 11B2, mitochondrial (Rattus norvegicus, UniProt P30099); experiment: Inhibition of rat CYP11B2 expressed in V79 cells incubated for 1 hr before 11-deoxycorticosterone substrate addition by HTRF-based assay; assay type: cell-based; settings: v79, 1 h
T4 sequence (P30099 whole entry): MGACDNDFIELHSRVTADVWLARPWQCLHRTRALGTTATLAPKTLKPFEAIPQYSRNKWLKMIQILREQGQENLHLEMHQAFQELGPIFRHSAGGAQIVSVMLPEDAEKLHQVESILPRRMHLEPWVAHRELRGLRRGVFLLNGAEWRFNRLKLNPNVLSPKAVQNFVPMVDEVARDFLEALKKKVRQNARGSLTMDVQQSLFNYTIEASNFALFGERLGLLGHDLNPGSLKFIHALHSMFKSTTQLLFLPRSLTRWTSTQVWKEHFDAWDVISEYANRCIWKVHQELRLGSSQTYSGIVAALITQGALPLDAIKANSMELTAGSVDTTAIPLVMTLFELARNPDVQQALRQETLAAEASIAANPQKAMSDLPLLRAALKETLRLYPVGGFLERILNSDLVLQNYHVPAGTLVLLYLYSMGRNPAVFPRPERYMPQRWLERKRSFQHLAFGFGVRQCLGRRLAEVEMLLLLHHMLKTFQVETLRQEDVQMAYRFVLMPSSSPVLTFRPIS

Sequence of Cytochrome P450 2C9 (P11712 whole entry): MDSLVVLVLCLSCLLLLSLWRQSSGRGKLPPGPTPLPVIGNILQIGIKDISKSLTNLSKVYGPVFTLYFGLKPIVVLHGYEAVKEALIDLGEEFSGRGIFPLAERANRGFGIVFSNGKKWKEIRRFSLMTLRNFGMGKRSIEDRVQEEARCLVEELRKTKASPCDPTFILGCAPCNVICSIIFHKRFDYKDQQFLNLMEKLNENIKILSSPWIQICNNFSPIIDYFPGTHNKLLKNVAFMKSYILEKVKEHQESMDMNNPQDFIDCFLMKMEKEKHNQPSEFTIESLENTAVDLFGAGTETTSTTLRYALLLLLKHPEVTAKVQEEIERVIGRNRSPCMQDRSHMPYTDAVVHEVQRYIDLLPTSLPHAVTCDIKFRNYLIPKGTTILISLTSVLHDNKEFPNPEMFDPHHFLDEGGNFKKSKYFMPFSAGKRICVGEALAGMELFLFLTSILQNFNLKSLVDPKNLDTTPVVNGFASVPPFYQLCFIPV
Sequence of Cytochrome P450 3A4 (P08684 whole entry): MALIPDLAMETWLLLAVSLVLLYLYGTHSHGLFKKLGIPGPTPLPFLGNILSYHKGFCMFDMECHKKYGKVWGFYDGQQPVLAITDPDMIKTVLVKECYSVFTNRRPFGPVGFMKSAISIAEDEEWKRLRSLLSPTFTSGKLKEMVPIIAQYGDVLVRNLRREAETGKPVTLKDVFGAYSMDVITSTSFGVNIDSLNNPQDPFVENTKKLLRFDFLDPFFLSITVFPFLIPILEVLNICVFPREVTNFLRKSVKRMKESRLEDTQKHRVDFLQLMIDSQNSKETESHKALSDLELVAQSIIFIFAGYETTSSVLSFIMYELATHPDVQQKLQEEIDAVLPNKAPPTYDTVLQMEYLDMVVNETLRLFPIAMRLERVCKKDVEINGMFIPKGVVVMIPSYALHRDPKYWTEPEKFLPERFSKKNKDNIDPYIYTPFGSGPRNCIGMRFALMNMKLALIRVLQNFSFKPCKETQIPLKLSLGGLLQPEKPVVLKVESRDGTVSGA
Sequence of Cytochrome P450 2D6 (P10635 whole entry): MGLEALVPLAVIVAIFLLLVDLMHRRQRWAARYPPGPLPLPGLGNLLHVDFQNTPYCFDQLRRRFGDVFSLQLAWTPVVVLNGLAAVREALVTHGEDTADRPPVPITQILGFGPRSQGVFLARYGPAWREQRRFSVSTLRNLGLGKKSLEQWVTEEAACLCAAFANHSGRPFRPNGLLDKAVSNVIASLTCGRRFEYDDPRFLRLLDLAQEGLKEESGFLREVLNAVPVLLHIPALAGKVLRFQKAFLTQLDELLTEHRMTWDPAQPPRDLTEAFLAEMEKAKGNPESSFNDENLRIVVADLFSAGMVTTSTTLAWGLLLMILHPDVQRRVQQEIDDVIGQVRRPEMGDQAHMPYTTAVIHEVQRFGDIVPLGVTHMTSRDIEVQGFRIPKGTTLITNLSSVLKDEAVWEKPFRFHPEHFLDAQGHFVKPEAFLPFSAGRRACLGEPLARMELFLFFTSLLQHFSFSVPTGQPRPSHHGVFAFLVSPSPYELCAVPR

CC(C)(O)c1cncc(-c2nc3ccc(F)cc3n2C2CC2)c1 [MSD-CYP11B2]
IC50 [1]: > 10 µM
IC50 (Aromatase): 1.02 µM
fraction unbound at 4 h [2]: 0.13
CLint scaled [3]: < 20 mL/min/kg
bioavailability [4]: 76%
AUC/dose (Rattus norvegicus): 4.32 µM·kg·h/mg
clearance [5]: 10 mL/min/kg
IC50 (Steroid 21-hydroxylase): > 10 µM
IC50 (Cytochrome P450 3A4): > 50 µM
inhibition (INH) (Cytochrome P450 2C9): Not Active
inhibition (INH) (Cytochrome P450 2D6): Not Active
fraction unbound at 4 h [6]: 0.07
bioavailability [7]: 15%
AUC/dose (Rhesus monkey): 1.53 µM·kg·h/mg
clearance [8]: 5 mL/min/kg
inhibition (INH) [9]: Not Active

Fc1cncc(-c2nc3cc(F)c(F)cc3n2C2CC2)c1
IC50 [1]: > 10 µM
IC50 (Aromatase): 4.51 µM
fraction unbound at 4 h [2]: 0.14
CLint scaled [3]: < 20 mL/min/kg
bioavailability [4]: 86%
AUC/dose (Rattus norvegicus): 2.1 µM·kg·h/mg
clearance [5]: 37 mL/min/kg
IC50 (Steroid 21-hydroxylase): > 10 µM
IC50 (Cytochrome P450 3A4): > 50 µM
inhibition (INH) (Cytochrome P450 2C9): Not Active
inhibition (INH) (Cytochrome P450 2D6): Not Active
fraction unbound at 4 h [6]: 0.23
bioavailability [7]: 53%
AUC/dose (Rhesus monkey): 3.07 µM·kg·h/mg
clearance [8]: 10 mL/min/kg
inhibition (INH) [9]: Not Active
